Source: ChEMBL document CHEMBL2016474, “Structure-activity analysis and cell-based optimization of human galactokinase inhibitors” (ACS Med Chem Lett, 2011)
The source made the active and inactive calls. The rule behind the calls is not given here.

Tests used:
[1] = molecular target: T1, Galactokinase (Homo sapiens, UniProt P51570); assay: Inhibition of human galactokinase after 30 mins by Kinase-GloTM assay
In short: (§1)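 GALK in vitro inhibition with IC50 determination; each value from three replicate measurements, given with standard deviation. Compounds not active below 50 μM recorded as exceeding that concentration.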

[2] = molecular target: T1, Galactokinase; assay: Inhibition of human […] at >50 uM after 30 mins by Kinase-GloTM assay; in short: as §1
[3] = molecular target: T1, Galactokinase; assay: Inhibition of […] in human primary fibroblasts derived from GALT-deficient patients assessed as reduction in accumulation of gal-1P at 50 uM preincubated overnight prior galactose challenge measured after 4 hrs
In short: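 Intracellular GALK inhibition in primary fibroblasts from classic galactosemia (GALT-deficient) patients. Compound given at 50 or 100 μM. Read-out is the percent reduction of cellular gal-1P accumulation.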

[4] = Toxicity in human primary fibroblasts assessed as visible signs of lethality at 50 uM; format: cell-based; details: fibroblast
[5] = Toxicity in human primary fibroblasts assessed as lethality at >= 50 uM within 1 hr; format: cell-based; details: fibroblast
[6] = Toxicity in human primary fibroblasts; format: cell-based; details: fibroblast

T1 sequence (P51570 whole entry): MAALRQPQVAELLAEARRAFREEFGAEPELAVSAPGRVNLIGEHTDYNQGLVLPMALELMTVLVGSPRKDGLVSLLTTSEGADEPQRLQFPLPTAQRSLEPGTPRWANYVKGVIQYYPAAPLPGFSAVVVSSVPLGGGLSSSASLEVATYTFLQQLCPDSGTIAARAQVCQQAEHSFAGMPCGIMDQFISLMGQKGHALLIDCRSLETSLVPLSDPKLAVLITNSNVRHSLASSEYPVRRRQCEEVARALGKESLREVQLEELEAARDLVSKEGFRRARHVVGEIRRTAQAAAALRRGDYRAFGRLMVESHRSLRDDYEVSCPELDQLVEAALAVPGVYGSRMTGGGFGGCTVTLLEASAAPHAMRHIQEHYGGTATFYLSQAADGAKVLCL

N#CC1=C(SCc2ccccc2)SC(c2ccc(O)cc2O)NC1=O (stereo not given)
IC50 [1]: 1200 nM

CSC1=C(C#N)C(=O)NC(c2ccccc2O)S1 (stereo not given)
inhibition [1]: Active

N#CC1=C(SCc2ccccc2)SC(c2ccc3c(c2)OCO3)NC1=O (stereo not given)
IC50 [1]: 22500 nM

CSC1=C(C#N)C(=O)NC(c2ccc(Cl)cc2Cl)S1 (stereo not given)
inhibition [2]: inactive

N#CC1=C(SCc2cccc(N3CCOCC3)c2)SC(c2ccc(O)c(O)c2)NC1=O (stereo not given)
IC50 [1]: 1200 nM | inhibition [3]: 16% | Activity [4]: Non-toxic

N#CC1=C(SCc2cccc(N3CCOCC3)c2)SC(c2cc(O)ccc2O)NC1=O (stereo not given)
IC50 [1]: 900 nM | inhibition [3]: inactive

N#CC1=C(SCc2ccccc2)SC(c2ccc(C(=O)O)cc2)NC1=O (stereo not given)
inhibition [1]: Active

CC(=O)Oc1ccc(C2NC(=O)C(C#N)=C(SCc3ccccc3)S2)cc1OC(C)=O (stereo not given)
Activity [5]: Toxic

N#CC1=C(SCc2ccccc2)SC(c2cccc(O)c2)NC1=O (stereo not given)
IC50 [1]: 50000 nM

N#CC1=C(SCc2ccccc2)SC(c2ccc(O)c(O)c2)NC1=O (stereo not given)
Activity [6]: Toxic

N#CC1=C(SCc2ccccc2)SCNC1=O
inhibition [2]: inactive

N#CC1=C(SCc2ccc(O)cc2)SC2(CCC(C(=O)O)CC2)NC1=O (stereo not given)
inhibition [2]: inactive

COc1ccc(C2NC(=O)C(C#N)=C(SCc3ccccc3)S2)cc1 (stereo not given)
IC50 [1]: > 50000 nM

N#CC1=C(SCc2cccc(N3CCOCC3)c2)SC(c2ccc(O)cc2)NC1=O (stereo not given)
IC50 [1]: 2400 nM | inhibition [3]: inactive | Activity [4]: Non-toxic

CCCCSC1=C(C#N)C(=O)NC(c2ccccc2O)S1 (stereo not given)
inhibition [2]: inactive

N#CC1=C(SCc2ccccc2)SC(c2ccccc2O)NC1=O (stereo not given)
IC50 [1]: 12000 nM

N#CC1=C(SCc2ccccc2)SC(c2cc(O)ccc2O)NC1=O (stereo not given)
IC50 [1]: 700 nM

CC1NC(=O)C(C#N)=C(SCc2ccccc2)S1 (stereo not given)
inhibition [2]: inactive

N#CC1=C(SCc2ccccc2)SC(c2ccc(O)cc2)NC1=O (stereo not given)
IC50 [1]: 1800 nM

CC1(C)NC(=O)C(C#N)=C(SCc2ccccc2)S1
inhibition [2]: inactive
